Compounds with a hit are over-represented: about 0.7% of the library has one in this group of screens.
HSV augment: increases HSV replication in cells; maximum fold increase; HSV replication augmentation in cells, fold increase; 220,000 tested, 0.005% active; in the data active means maximum fold increase above about 1.5; tested in PC3 cells
GSK3beta inhib: inhibitors of human GSK3beta kinase; P49841; 300,000 tested, 0.038% active; GST-GSK3beta kinase, ADP-Glo luminescence, 60 min; stronger effect = lower value; activity score (negative = inhibition), % at 10 µM;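 active means more than half of replicate wells score below -50%, meaning over 50% inhibition versus plate controls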
Target sequence (P49841 whole entry, looked up): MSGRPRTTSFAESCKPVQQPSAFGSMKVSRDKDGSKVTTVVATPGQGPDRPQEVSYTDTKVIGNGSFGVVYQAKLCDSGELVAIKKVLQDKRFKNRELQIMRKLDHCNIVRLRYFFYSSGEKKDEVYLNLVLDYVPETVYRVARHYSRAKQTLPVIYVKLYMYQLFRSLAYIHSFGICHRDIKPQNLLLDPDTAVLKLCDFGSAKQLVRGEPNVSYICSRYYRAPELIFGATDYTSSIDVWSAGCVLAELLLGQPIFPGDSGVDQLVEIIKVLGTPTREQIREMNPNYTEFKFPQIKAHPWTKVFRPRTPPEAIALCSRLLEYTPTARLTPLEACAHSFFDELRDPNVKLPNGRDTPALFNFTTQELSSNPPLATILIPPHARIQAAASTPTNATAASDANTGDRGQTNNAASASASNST
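Assay system: GST-fused GSK3beta enzyme, cell-free / Medium: Tris pH 7.5 buffer with MgCl2, DTT, BSA, heparin / Also added: peptide substrate plus 25 µM ATP (final) / Compound: 10 µM single point / Timing: kinase reaction with compound 60 min at room temperature / Detection: ADP-Glo luminescence / Benchmarks: DMSO neutral wells and GW8510 at 20 µM as positive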
STK33 inh: human STK33 kinase inhibition. purified STK33, MBP phosphorylation, ADP-Glo luminescence. AID 2661. 320,000 tested, 0.073% active. Q9BYT3. inhibition, % at 10 µM;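 active means inhibition at or above 25%, using the most active replicate where run in duplicate; inactive means inhibition below 25%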
Lipid droplet: hepatic lipid droplet formation modulation; AID 1656; 240,000 tested, 0.4% active; AML12 mouse hepatocytes, oleate lipid droplets, BODIPY imaging; inhibition, % at 6.5 µM;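 active means lipid droplet intensity inhibited by at least 50%, with more than 500 cells counted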
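Technique: fluorescence imaging, 20x objective, two fields per well / Assay system: AML12 hepatocytes (mouse) / Measure: % inhibition of lipid droplet signal / Doses: 6.5 µM single-point dosing / Incubation: overnight exposure / Reagent: 100 µM oleic acid challenge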
Rce1 inhib: inhibitors of yeast Ras-converting enzyme; Q03530; yeast membranes, quenched prenylated peptide cleavage fluorescence; calls only; 290,000 tested, 0.27% active; AID 2563;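 active means fall in fluorescence gain of 50% or more versus controls, with final raw signal at or below 3038400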
Target sequence (Q03530 whole entry, looked up): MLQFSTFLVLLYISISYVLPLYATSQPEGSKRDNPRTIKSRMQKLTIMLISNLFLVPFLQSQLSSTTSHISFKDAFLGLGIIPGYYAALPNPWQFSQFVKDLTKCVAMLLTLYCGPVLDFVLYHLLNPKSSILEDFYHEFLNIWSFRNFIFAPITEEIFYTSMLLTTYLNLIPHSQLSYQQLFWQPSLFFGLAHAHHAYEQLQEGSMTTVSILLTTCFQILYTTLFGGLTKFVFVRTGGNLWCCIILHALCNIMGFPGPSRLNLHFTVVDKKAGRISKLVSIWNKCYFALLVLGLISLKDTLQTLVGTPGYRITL
GSK3 alpha inh: human GSK-3 alpha kinase inhibition. P49840. ADP-Glo luminescence, 60 min. inhibition, % at 10 µM. 320,000 tested, 0.1% active. AID 2650;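 active means more than half of replicates show inhibition above 20%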;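 further: GST-tagged GSK-3 alpha with peptide substrate and 25 µM ATP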
Hep lipid conf: confirmation of inhibitors of hepatic lipid droplet formation | shares compounds with Lipid droplet | AML12 mouse hepatocytes, BODIPY lipid droplet imaging; droplets induced with 100 µM oleic acid | inhibition, % at 5.2 µM | 870 tested, 65% active | AID 463183;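 active means inhibition of lipid droplet metric at least 50%, with more than 300 cells in each of four replicates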
AML12 tox img: counter-screen for cytotoxicity in AML12 mouse hepatocytes. shares compounds with Lipid droplet. DAPI nuclear morphology cytotoxicity imaging; stronger effect = higher value; cells fed 100 µM oleate overnight. z-score at 5 µM. 870 tested, 3% active. AID 463200; in the data active means z-score above about 6.3;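 further: compound exposure lasted overnight at 37 °C before fixation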
AML12 tox ATP: confirmation of cytotoxicity in AML12 mouse hepatocytes; shares compounds with Lipid droplet; AML12 mouse hepatocyte viability, ATP luminescence; cells loaded with 100 µM oleic acid; cytotoxicity, % at 50 µM; 530 tested, under 10 active;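 active means cytotoxicity above 50% in each of four replicates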;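 further: compound exposure lasted overnight at 37 °C before the ATP read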
Each line names hits and unclear results; the compound was inactive in the other large screens (follow-up assays come after a bar, where shown).

Cc1cc(C(=O)N[C@H](c2ccccc2)[C@@]2(C)C[C@@H]2[C@@H](C)C(=O)Nc2ccc3ccccc3c2)no1	none
CC1CCCCC1NC(=O)Cn1cc([N+](=O)[O-])ccc1=O (stereo unspecified)	none (no result: HSV augment, GSK3beta inhib, Lipid droplet, Rce1 inhib)
O=C1C(NS(=O)(=O)c2cccs2)=C(N2CCN(c3cccc(Cl)c3)CC2)C(=O)c2ccccc21	Lipid droplet 61 (no result: GSK3 alpha inh) | Hep lipid conf 112 | AML12 tox img inactive | AML12 tox ATP inactive
COc1ccc(S(N)(=O)=O)cc1C(=O)NC1CCCc2ccccc21 (stereo unspecified)	none (no result: HSV augment, GSK3beta inhib, Rce1 inhib)
COC(=O)c1cn(NC(=O)c2cc(OC)cc(OC)c2)c(=O)c2ccccc12	none (no result: Lipid droplet)
CC[N+](C)(C)CC/C=C1/c2ccccc2Sc2ccc(Cl)cc21	none
Oc1ccc(N=Nc2cccc(C(F)(F)F)c2)cc1C=Nc1ccc(N2CCOCC2)cc1	Lipid droplet 57.6 (no result: HSV augment) | Hep lipid conf inactive | AML12 tox img inactive
COc1ccc(C(=O)NCCCNC(=O)c2ccc(C)nc2)cc1	none (no result: HSV augment)
OCCOc1ccc(CN2CCN(CCCc3ccccc3)C(CCO)C2)cc1 (stereo unspecified)	none (no result: HSV augment)
O=C(Nc1ccccc1)C1=C[C@@H](C2CCCCC2)C[C@@H](OCc2ccc(CO)cc2)O1	Lipid droplet 53 | Hep lipid conf 65 | AML12 tox img inactive | AML12 tox ATP inactive
Cc1nn(Cc2n[nH]c(=S)n2Cc2ccccc2)c(C)c1Cl	none (no result: Lipid droplet)
COC(=O)c1c(-c2cccnc2)csc1NC(=O)c1ccc2c(c1)OCO2	none (no result: HSV augment)
COc1ccc(OC)c(NC(=O)Cc2coc3ccc4ccccc4c23)c1	Lipid droplet 50.6 | Hep lipid conf 85.5 | AML12 tox img inactive | AML12 tox ATP inactive
O=C1C(NS(=O)(=O)c2ccc(Br)cc2)=C(N2CCCCC2)C(=O)c2ccccc21	none (no result: HSV augment)
O=C(/C=C/c1ccc(Cl)cc1)NC(=S)Nc1ccc(NC(=O)c2ccco2)cc1	Lipid droplet 56.9 | Hep lipid conf inactive | AML12 tox img inactive
COc1ccc(C)cc1S(=O)(=O)N(CC(=O)O)c1ccc(C)cc1	Lipid droplet 53 | Hep lipid conf inactive | AML12 tox img inactive
Cc1ccc(NC(=O)Cc2ccc3c(c2)CCCC3)cc1C	Lipid droplet 53.0 | Hep lipid conf 64.3 | AML12 tox img inactive | AML12 tox ATP inactive
COC(=O)Cc1ccc(NC(=O)c2ccc(Br)o2)cc1	none
COc1ccc(CCNc2nc(=S)[nH]c3cc(OC)c(OC)cc23)cc1OC	none
CC(=O)Nc1ccc(S(=O)(=O)N2CCC(c3nc4c(nnn4Cc4ccccc4Cl)c(=O)[nH]3)CC2)cc1	none (no result: HSV augment)
Brc1ccc(-c2csc(NNC3=NCCCCC3)n2)cc1	none (no result: Lipid droplet)
COc1ccc(C(=O)Nc2sc3c(c2C(=O)NCc2ccco2)CCCC3)cc1OC	Lipid droplet 69.4 | Hep lipid conf 105.4 | AML12 tox img inactive | AML12 tox ATP inactive
COc1ccccc1Nc1ccc(NS(=O)(=O)c2ccc(C(C)=O)cc2)cc1	Lipid droplet 99.2 (no result: HSV augment) | Hep lipid conf 93.7 | AML12 tox img inactive
C=CCOc1ccc(-c2nc3c(c(=O)[nH]c(=O)n3Cc3ccccc3)n2CCCOC)cc1	Lipid droplet 56.0 (no result: HSV augment) | Hep lipid conf 65.0 | AML12 tox img inactive | AML12 tox ATP inactive
COc1ccc(-c2cc(-c3nc4ccccn4c3NCc3ccccc3)ccc2OC)cc1	none (no result: HSV augment, GSK3beta inhib, Lipid droplet, Rce1 inhib)
CCc1ccc(NC(=O)CSc2nc3ccccc3nc2N2CCCC2)cc1	Lipid droplet 74 (no result: HSV augment) | Hep lipid conf 101 | AML12 tox img inactive | AML12 tox ATP inactive
O=C(CSc1nc2ccccc2nc1N1CCCC1)Nc1ccc(Cl)cc1	none (no result: HSV augment)
Cc1c(C(=O)O)sc2nc3n(c(=O)c12)CCC(C)CC3 (stereo unspecified)	Lipid droplet 93.4 | Hep lipid conf inactive | AML12 tox img inactive
COc1ccc(CCC(C)NC(=O)Cc2ccc(OC)c(OC)c2)c(OC)c1 (stereo unspecified)	none (no result: HSV augment)
COc1ccccc1NC(=O)C1CCN(C(=O)NCc2ccccc2)CC1	Lipid droplet 50.6 (no result: HSV augment) | Hep lipid conf 80.3 | AML12 tox img inactive | AML12 tox ATP inactive
NC(=O)CC(NC(=O)Cc1cccc2ccccc12)c1ccc(N2CCN(c3ccc(F)cc3)CC2)c([N+](=O)[O-])c1 (stereo unspecified)	Lipid droplet 53 | Hep lipid conf inactive | AML12 tox img inactive
Cc1cccc(NC(=O)Cc2coc3ccc4ccccc4c23)n1	Lipid droplet 57.4 | Hep lipid conf 87.8 | AML12 tox img inactive | AML12 tox ATP inactive
CCCOc1ccccc1OCC(=O)Nc1cc(Cl)ccc1-n1cncn1	none (no result: HSV augment, Lipid droplet)
CS(=O)(=O)N(CC(=O)Nc1ccccc1Br)Cc1ccccc1	Lipid droplet 56 (no result: HSV augment) | Hep lipid conf 67 | AML12 tox img inactive | AML12 tox ATP inactive
Cc1cc(Cl)c2oc(C(=O)N3CCN(c4cccc(C)n4)CC3)c(C)c2c1	none (no result: HSV augment)
O=C(c1ccccc1F)N1CCN(c2ccc([N+](=O)[O-])c(NCC3CCCO3)c2)CC1 (stereo unspecified)	none (no result: GSK3 alpha inh)
CCOc1ccc(CCNC(=O)c2cc(-c3ccccc3)c(N3CCOCC3)s2)cc1OCC	Lipid droplet 100.5 (no result: HSV augment) | Hep lipid conf 112.0 | AML12 tox img inactive | AML12 tox ATP inactive
CCN(CC)c1ccc(NC(=O)CCc2nnc3ccc(N4CCCC4)nn23)c(C)c1	Lipid droplet 71.9 (no result: HSV augment) | Hep lipid conf 97.8 | AML12 tox img inactive | AML12 tox ATP inactive
CC(C)(C)C(=O)/C=c1\[nH]c(=O)/c(=C\c2ccc(F)cc2)s1	Lipid droplet 67 | Hep lipid conf 98 | AML12 tox img inactive | AML12 tox ATP inactive
COc1cccc(Cc2n[nH]c(=S)n2Cc2ccco2)c1	none
CCc1ccc(/C=c2\s/c(=C\C(=O)C(C)(C)C)[nH]c2=O)cc1	none
Cc1ccc(-c2c(C(=O)NC(C)C)oc(=O)c3ccccc23)cc1	Lipid droplet 53.4 (no result: GSK3 alpha inh) | Hep lipid conf inactive | AML12 tox img inactive
N/C(=N\c1nc2c(c(=O)[nH]1)CCCC2)Nc1ccc(Oc2ccccc2)cc1	Lipid droplet 61 | Hep lipid conf inactive | AML12 tox img inactive
COc1cccc(CNC(=O)CCNC(=O)C2CCN(S(=O)(=O)c3ccccc3)CC2)c1	Lipid droplet 59.6 (no result: HSV augment) | Hep lipid conf 81.3 | AML12 tox img inactive | AML12 tox ATP inactive
CCCOc1cccc(C(=O)NCCNC(=O)c2ccc(C)nc2)c1	Lipid droplet 51 (no result: HSV augment) | Hep lipid conf 83 | AML12 tox img inactive | AML12 tox ATP inactive
